CSN inh: inhibitors of CSN-mediated cullin deneddylation, primary screen, biochemical, fluorescence polarization, uHTS; COP9 signalosome complex subunit 5 (Homo sapiens), Q92905; Purified CSN, SCF-Nedd8-OG deneddylation; inhibition, % at 12.5 µM; 0.38% of 360,000 active; AID 651999, 2013;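 active means pattern-corrected inhibition above about 35%, with an unprinted fluorescence ratio check between 0.5 and 1.5, limit read from the data, passing the limit was not always enough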;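 further: 0% = enzyme with substrate and 100% = substrate without enzyme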
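Assay system: purified human Csn5 enzyme expressed in HEK293T cells; measure: % inhibition; also added: SCFSkp2-Nedd8OG substrate at 10 nM final; technique: fluorescence polarization; times: reaction 90 min, room temperature; medium: Tris buffer pH 7.5, NaCl, DTT, Tween-20, trehalose, ovalbumin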
Rpn11 inh: Rpn11 (PSMD14) deubiquitinase inhibitors, primary screen, biochemical, fluorescence polarization, uHTS; inhibition, % at 20 µM; 0.59% of 360,000 active; human 26S proteasome, Ub4-pepOG fluorescence polarization; 20S core pre-blocked with epoxomicin; 26S proteasome non-ATPase regulatory subunit 14 (Homo sapiens), O00487;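 active means inhibition at 20 µM, scaled to each plate's controls, above about 33%, limit read from the data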
IDE act: human IDE activators in live cells, primary screen, fluorescence polarization, HEK cells, FAbeta-B substrate | FAbeta-B cleavage; 0% vehicle, 100% cell-free pure enzyme wells | 0.073% of 340,000 active | Insulin-degrading enzyme (Homo sapiens), P14735 | activation, % at 5.96 µM;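 active means activation above the mean of all tested compounds plus 3 SD, set per screening campaign, cut at about 17% in these data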
IDE inh: human IDE inhibitors in live cells, primary screen, fluorescence polarization, HEK cells, FAbetaB substrate; FAbetaB cleavage; Insulin-degrading enzyme (Homo sapiens), P14735; inhibition, % at 5.59 µM; AID 434962, 2010; 0.41% of 320,000 active;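 active means percent inhibition above the average of all tested compounds plus 3 SD, set per screening campaign, cut at about 16% in these data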;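 further: IDE supplied by intact live HEK cells; FP after avidin binding of uncleaved biotin substrate so inhibition keeps polarization high; 0% = DMSO wells and 100% = 60 µM reference IDE inhibitor Ii1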
HNF4A DNA FP: change in binding of human HNF4A to DNA, primary screen, biochemical, fluorescence polarization, FITC-DNA; 1 h; 0.3% of 360,000 active; Hepatocyte nuclear factor 4-alpha (Homo sapiens), P41235; activity change, % at 10 µM; in the data active means activity change above about 30%, passing the limit was not always enough
TPT1 inhibitor: Candida albicans TPT1 enzyme inhibitors, primary screen, biochemical, fluorescence polarization; recombinant caTPT1, FP RNA substrate dephosphorylation; inhibition, % at 5 µM; 0.81% of 300,000 active;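 active means inhibition above the mean of all tested compounds plus 3 SD, set per screening campaign, cut at about 24% in these data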;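 further: plate controls were DMSO alone for no effect and ferristatin control at 100 nM for full effect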
Rpn11 confirm: Rpn11 (PSMD14) deubiquitinase inhibitors, confirmation, biochemical, fluorescence polarization, single concentration; shares compounds with Rpn11 inh; purified human 26S proteasome, Ub4-pepOG fluorescence polarization; proteasome pretreated with epoxomicin; inhibition, % at 20 µM; 29% of 1,900 active; AID 602318, 2012
MMP-2 counter-1: MMP-2 enzyme inhibition, confirmation, counter-screen for RPN11 inhibitor project, biochemical, fluorescence, single concentration | shares compounds with Rpn11 inh | recombinant MMP-2, FRET peptide cleavage fluorescence | inhibition, % at 20 µM | 4% of 1,900 active;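 further: human MMP-2 activated beforehand with APMA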
Target sequence (P08253 whole entry, looked up): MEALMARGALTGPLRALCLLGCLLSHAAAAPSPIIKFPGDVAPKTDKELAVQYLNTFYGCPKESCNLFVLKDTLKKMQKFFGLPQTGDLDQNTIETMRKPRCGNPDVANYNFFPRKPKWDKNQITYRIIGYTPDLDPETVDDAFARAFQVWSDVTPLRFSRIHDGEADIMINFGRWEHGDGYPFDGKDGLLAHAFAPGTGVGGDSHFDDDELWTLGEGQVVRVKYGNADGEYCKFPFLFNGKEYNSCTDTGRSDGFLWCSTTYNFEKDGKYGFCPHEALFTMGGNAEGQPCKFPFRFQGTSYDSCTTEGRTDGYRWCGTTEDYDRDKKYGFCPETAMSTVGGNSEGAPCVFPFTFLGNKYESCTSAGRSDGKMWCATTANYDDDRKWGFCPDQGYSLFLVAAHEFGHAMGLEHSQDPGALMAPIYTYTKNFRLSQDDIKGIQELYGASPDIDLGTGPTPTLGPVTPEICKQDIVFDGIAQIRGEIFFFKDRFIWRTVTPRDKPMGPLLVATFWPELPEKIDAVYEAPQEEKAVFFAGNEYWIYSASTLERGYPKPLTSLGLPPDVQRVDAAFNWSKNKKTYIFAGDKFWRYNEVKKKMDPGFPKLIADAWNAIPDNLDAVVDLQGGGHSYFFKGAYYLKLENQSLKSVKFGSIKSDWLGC
Thrombin FP: bovine thrombin protease inhibition, confirmation, counter-screen for Rpn11 inhibitor project, biochemical, fluorescence polarization, single concentration; shares compounds with Rpn11 inh; bovine thrombin cleavage of Ub4-pepOG; inhibition, % at 20 µM; 13% of 1,900 active; AID 602333, 2012;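 active means mean inhibition at least 40% at 20 µM, or signal 3 deviations below plate average, so some actives read negative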;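 further: plate controls were thrombin with DMSO for no effect and buffer wells lacking thrombin for full effect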
CSN deneddyl val: Csn5 deneddylation inhibitors, confirmation, biochemical, fluorescence polarization, single concentration, SCF-Nedd8OG substrate | shares compounds with CSN inh | Csn5 deneddylation of SCF-Nedd8OG, 90 min | inhibition, % at 16.6 µM | 62% of 540 active | AID 720654, 2013; in the data active means inhibition above about 50%;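 further: 0% = DMSO with enzyme and 100% = no enzyme wells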
MMP-2 counter-2: MMP-2 protease inhibition counter-screen, confirmation, counter-screen for CSN deneddylation inhibitor project, biochemical, fluorescence, single concentration | recombinant MMP-2, FRET substrate fluorescence, 60 min | 33% of 540 active | inhibition, % at 16.6 µM | shares compounds with CSN inh | AID 720655, 2013;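 active means corrected plate-normalized z-score of 5 or more, or -5 or less, or inhibition of 15% or more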;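 further: plate controls were DMSO wells with enzyme for no effect and buffer wells lacking MMP-2 for full effect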
Thrombin cntr: blocks bovine thrombin in a CSN deneddylation counter-screen. bovine thrombin cleavage of Ub4-pepOG, fluorescence polarization. inhibition, % at 16.6 µM. shares compounds with CSN inh. 49% of 540 active;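 active means inhibition at or above a set limit, with a fluorescence interference ratio between 0.5 and a set maximum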
HNF4a DNA conf: change in HNF4A binding to DNA, retest, confirmation, biochemical, fluorescence polarization, FITC-DNA | shares compounds with HNF4A DNA FP | 1 h | activity change, % at 12.5 µM | 99% of 210 active; call rule not given here
An asterisk follows results filed as active; · = not tested or not shown; + = active, no number; ! = a repeat was not active. Sampled rows, rich in hits. Any-hit rate of the full collection: about 1.7%. Unless noted, no stated cut-off is given here; in the data, active means inhibition above about 40%; inactive means the rest.

SMILES | CSN inh | Rpn11 inh | IDE act | IDE inh | HNF4A DNA FP | TPT1 inhibitor | Rpn11 confirm | MMP-2 counter-1 | Thrombin FP | HNF4a DNA conf | others
O=C(NC1CCCC1)C1C(c2ccc(C(F)(F)F)cc2)=Nc2ccccc2N1C(=O)c1ccccc1 (stereo not given) | -1.0 | · | · | · | 4.8 | · | · | · | · | ·
Cc1ccc[n+](-c2nc3ccccc3nc2C(=C=[N-])C#N)c1 | 62.7*! | 49.3*! | 2.7 | -3.9 | 59.7* | 14.5 | 11.6 | -2.8 | 3.4 | 42.1*
O=c1c(Cl)c(N/N=C/c2ccc(Cl)cc2)cnn1-c1ccccc1 | 27.5 | 114.6* | -1.0 | 2.4 | 38.8* | -1.2 | 17.0 | -14.7 | 1.8 | 44.5*
Cc1ccc(-c2nc(NC(=O)CSc3cc(C)c4ccccc4n3)ns2)cc1 | 175.4* | + | 1.2 | 1.7 | 161.6* | -3.7 | -0.9 | -6.4 | 26.9 | 94.1*
COCC(C)n1c(C)cc(C(=O)COC(=O)c2c(NC(C)=O)sc(C)c2C)c1C (stereo not given) | 25.6 | 48.9* | 1.6 | 5.1 | 37.4* | -2.9 | -11.4 | -184.1 | -22.9 | 50.8*
CC1(C)NC(=O)N(CCC(=O)Nc2ccc(C(C)(C)C)cc2)C1=O | -4.7 | 1.3 | · | · | -5.1 | · | · | · | · | ·
CC(=O)c1c(O)c(C)c(O)c2c1OC1=CC(=O)C(C(C)=O)C(=O)[C@@]12C (stereo not given in full) | 24.4 | 111.0* | 1.9 | · | 65.4* | · | 120.4* | -21.9 | 108.6* | 56.7*
C=CCn1c(N)c(C(=O)NCC2CCCO2)c2nc3ccccc3nc21 (stereo not given) | 36.0* | 42.8* | 0.6 | 4.9 | 4.7 | 2.7 | -7.0 | -35.6 | -22.4 | · | CSN deneddyl val=101.2*;MMP-2 counter-2=0.8;Thrombin cntr=-0.4
CCN1/C(=C\c2ccc3cc(C)ccc3[n+]2CC)Sc2cc(C)c(C)cc21 | 65.6* | 91.8* | -169.5 | · | 106.6* | · | 88.7* | -140.5 | 144.8* | · | CSN deneddyl val=40.1;MMP-2 counter-2=19.9*;Thrombin cntr=113.2*
CCCCn1nnnc1C1(C)CCC(=O)N1Cc1cc(OC)ccc1OC (stereo not given) | -0.7 | · | · | · | -2.6 | · | · | · | · | ·
C=CCCC(=O)N1C[C@H]2CON(C)[C@H]2C[C@H]1c1ccc(N2CCCCC2)cc1 | 14.0 | 50.7* | · | · | 42.7* | · | 56.3* | 10.1 | 44.8* | 45.2*
C/C(=N\NC(=O)c1ccc(OC2OCCOC2Oc2ccc(C(=O)N/N=C(\C)c3ccncc3)cc2)cc1)c1ccncc1 (stereo not given) | 98.8* | + | -0.8 | -0.2 | 156.7* | 1.6 | 191.7* | -489.0 | 50.8* | 203.7*
O=C(NCc1ccccc1)C(CCc1ccccc1)n1c(=O)c(-c2ccccc2)nc2ccccc21 (stereo not given) | -1.0 | · | · | · | 1.6 | · | · | · | · | ·
CCCCN1C(=O)C(CC(=O)NCCN2CCOCC2)CC(C(=O)N(CC)CC)=C1C (stereo not given) | 4.2 | 3.5 | · | · | -0.1 | · | · | · | · | ·
COc1ccc(OCCNC(=O)C2(C)CCN2Cc2ccc3ccccc3c2)cc1 (stereo not given) | -4.5 | -3.5 | · | · | 1.8 | · | · | · | · | ·
CCN1/C(=C/c2ccc3cc(C)cc(C)c3[n+]2CC)Sc2cc(C)ccc21 | 81.0* | 169.5* | -185.7 | · | 150.7* | · | 89.0* | -93.4 | 134.7* | · | CSN deneddyl val=16.0;MMP-2 counter-2=64.3*;Thrombin cntr=22.8*
Cc1cccc(NC(=O)c2cc3c(=O)n4ccccc4nc3s2)c1 | 8.8 | 95.1* | -8.1 | -5.5 | 44.9* | -0.7 | 7.1 | -84.0 | -20.7 | 55.0*
O=C(Nc1ccc(C(=O)O)cc1)/C(=C\c1ccc2c(c1)OCO2)NC(=O)c1ccccc1Cl | -2.5 | 4.0 | · | · | -1.0 | · | · | · | · | ·
Cc1nc(SCc2ccc(F)cc2)n[nH]1 | 1.7 | -3.0 | 1.2 | -1.6 | 1.7 | -0.7 | · | · | · | ·
O=C(C[C@H]1CC[C@@H](NC(=O)C2CC2)[C@@H](CO)O1)NCc1ccccc1Cl | 1.6 | · | · | · | 3.1 | · | · | · | · | ·
C=CCN1C(=O)/C(=C2/Sc3ccc(OC)cc3N2C)SC1=Nc1ccccc1 | 3.4 | 15.5 | -0.2 | 7.1 | 6.5 | -1.5 | · | · | · | ·
CCCCN1C(=O)/C(=C2/Sc3ccccc3N2C)S/C1=N\c1ncn[nH]1 | 45.0* | 66.5* | -0.9 | 2.0 | 45.5* | 20.8 | 96.7* | -52.4 | 62.4* | 75.1*
COc1ccc(CC(=O)NNC2=Nc3cccc4cccc2c34)cc1OC | 3.0 | 5.1 | 0.0 | 10.8 | 1.1 | -3.0 | · | · | · | ·
Oc1c(Br)cc(Br)c2cccnc12 | -4.0 | 33.6 | 2.5 | · | 2.3 | · | · | · | · | ·

Screens (PubChem BioAssay)
